Laboratory results reported in ChEMBL document CHEMBL1687883, “Dinoxin B, a withanolide from Datura inoxia leaves with specific cytotoxic activities” (J Nat Prod, 2011).

Experiments:
[1] = system: T47D; assay: Cytotoxicity against human T47D cells after 48 hrs by CellTiterGlo luminescent assay; format: functional, cell-based
How it was run: (§1)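 Cells (5000-15 000 per well) were plated and left to adhere for 24 h in standard growth medium under ATCC-recommended conditions. The medium was then replaced and the compound added across varying doses, with DMSO in the final medium. Viability was read by ATP-dependent CellTiter-Glo luminescence, and IC50 values were derived from the dose series.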

[2] = system: MCF7; assay: Cytotoxicity against human MCF7 cells after 48 hrs by CellTiterGlo luminescent assay; format: functional, cell-based; conditions: MCF7, 48 h; how it was run: as §1
[3] = system: MDA-MB-468; assay: Cytotoxicity against human MDA-MB-468 cells after 48 hrs by CellTiterGlo luminescent assay; format: functional, cell-based; conditions: MDA-MB-468, 48 h; how it was run: as §1
[4] = system: OVCAR-3; assay: Cytotoxicity against human OVCAR3 cells after 48 hrs by CellTiterGlo luminescent assay; format: functional, cell-based; conditions: OVCAR-3, 48 h; how it was run: as §1
[5] = Cytotoxicity against human Hs 578T cells after 48 hrs by CellTiterGlo luminescent assay; format: functional, cell-based; how it was run: as §1
[6] = system: RKO; assay: Cytotoxicity against human RKO cells after 48 hrs by CellTiterGlo luminescent assay; format: functional, cell-based; how it was run: as §1
[7] = system: SK-MEL-2; assay: Cytotoxicity against human SK-MEL-2 cells after 48 hrs by CellTiterGlo luminescent assay; format: functional, cell-based; conditions: SK-MEL-2, 48 h; how it was run: as §1
[8] = system: A549; assay: Cytotoxicity against human A549 cells after 48 hrs by CellTiterGlo luminescent assay; format: functional, cell-based; conditions: A549, 48 h; how it was run: as §1
[9] = system: COLO 205; assay: Cytotoxicity against human COLO205 cells after 48 hrs by CellTiterGlo luminescent assay; format: functional, cell-based; conditions: COLO 205, 48 h; how it was run: as §1
[10] = system: MDA-MB-453; assay: Cytotoxicity against human MDA-MB-453 cells after 48 hrs by CellTiterGlo luminescent assay; format: functional, cell-based; conditions: MDA-MB-453, 48 h; how it was run: as §1
[11] = system: A-427; assay: Cytotoxicity against human A427 cells after 48 hrs by CellTiterGlo luminescent assay; format: functional, cell-based; conditions: A-427, 48 h; how it was run: as §1
[12] = system: Huh-7; assay: Cytotoxicity against human HuH7 cells after 48 hrs by CellTiterGlo luminescent assay; format: functional, cell-based; conditions: Huh-7, 48 h; how it was run: as §1
[13] = system: UACC-62; assay: Cytotoxicity against human UACC62 cells after 48 hrs by CellTiterGlo luminescent assay; format: functional, cell-based; conditions: UACC-62, 48 h; how it was run: as §1
[14] = Cytotoxicity against rat IEC-6 cells after 48 hrs by CellTiterGlo luminescent assay; format: cell-based; conditions: IEC-6, 48 h; how it was run: as §1
[15] = system: MDA-MB-231; assay: Cytotoxicity against human MDA-MB-231 cells after 48 hrs by CellTiterGlo luminescent assay; format: functional, cell-based; conditions: MDA-MB-231, 48 h; how it was run: as §1
[16] = system: HepG2; assay: Cytotoxicity against human HepG2 cells after 48 hrs by CellTiterGlo luminescent assay; format: functional, cell-based; conditions: HepG2, 48 h; how it was run: as §1
[17] = Cytotoxicity against human Hep3B cells after 48 hrs by CellTiterGlo luminescent assay; format: functional, cell-based, Hep 3B2; how it was run: as §1
[18] = system: SW48; assay: Cytotoxicity against human SW48 cells after 48 hrs by CellTiterGlo luminescent assay; format: functional, cell-based; conditions: SW48, 48 h; how it was run: as §1
[19] = system: SK-MEL-28; assay: Cytotoxicity against human SK-MEL-28 cells after 48 hrs by CellTiterGlo luminescent assay; format: functional, cell-based; conditions: SK-MEL-28, 48 h; how it was run: as §1
[20] = system: SK-MEL-5; assay: Cytotoxicity against human SK-MEL-5 cells after 48 hrs by CellTiterGlo luminescent assay; format: functional, cell-based; conditions: SK-MEL-5, 48 h; how it was run: as §1
[21] = Cytotoxicity against human NHF177 cells after 48 hrs by CellTiterGlo luminescent assay; format: cell-based; conditions: NHF177, 48 h; how it was run: as §1
[22] = system: HUVEC; assay: Cytotoxicity against human HUVEC cells after 48 hrs by CellTiterGlo luminescent assay; format: cell-based; how it was run: as §1
[23] = system: HCT-116; assay: Cytotoxicity against human HCT116 cells after 48 hrs by CellTiterGlo luminescent assay; format: functional, cell-based; conditions: HCT-116, 48 h; how it was run: as §1

Compound CC1=C(CO)C(=O)O[C@@H]([C@@H](CO)[C@H]2CC[C@H]3[C@@H]4CC=C5CC=CC(=O)[C@]5(C)[C@H]4C[C@@H](O)[C@]23C)C1 has an IC50 [1] of 990 nM, an IC50 [2] of 870 nM and an IC50 [3] of 750 nM.
Compound CC1=C(CO[C@@H]2O[C@H](CO)[C@@H](O)[C@H](O)[C@H]2O)C(=O)O[C@@H]([C@@H](CO)[C@H]2CC[C@H]3[C@@H]4CC=C5CC=CC(=O)[C@]5(C)[C@H]4C[C@@H](O)[C@]23C)C1 [DINOXIN B] has an IC50 [4] of 3200 nM, an IC50 [5] of 440 nM and an IC50 [1] of 220 nM. The IC50 [6] was 360 nM, the IC50 [7] was 360 nM and the IC50 [8] was 3400 nM. It also gave an IC50 [9] of 2200 nM, an IC50 [2] of 610 nM and an IC50 [10] of 3000 nM. For the same compound, the IC50 [3] was 580 nM, the IC50 [11] was 870 nM and the IC50 [12] was 1500 nM. It also gave an IC50 [13] of 500 nM, an IC50 [14] of 3300 nM and an IC50 [15] of 1000 nM. For the same compound, the IC50 [16] was 1500 nM, the IC50 [17] was 670 nM and the IC50 [18] was 580 nM. The IC50 [19] was 2300 nM, the IC50 [20] was 1400 nM and the IC50 [21] was 1230 nM. For the same compound, the IC50 [22] was 740 nM and the IC50 [23] was 1000 nM.
